# Experimental data: PMC4267758 (Journal of molecular biology, 2014)
# Like-named read-outs stand apart in the source and are kept apart here. Where no end group is shown, it is not given here. The star is where a group is joined. MTSL = methane thiosulphonate spin label, CC1(C)C=C(CS*)C(C)(C)N1[O]
# B1: paxillin^212–282: paxillin construct LD3–LD4 (protein)
# chain: EDVRPSVESLLDELESSVPSPVPAITVSQGEVSSPQRVNASQQQTRISASSATRELDELMASLSDFKFMAQGK
# B2: paxillin^133–290 (LD2–LD4 region of chicken paxillin) (domain or fragment, UniProt P49024 133-290, looked up)
# chain: MTSTSLGSNLSELDRLLLELNAVQHNPPSGFSADEVSRSPSLPNVTGPHYVIPESSSSAGGKAAPPTKEKPKRNGGRGIEDVRPSVESLLDELESSVPSPVPAITVSQGEVSSPQRVNASQQQTRISASSATRELDELMASLSDFKFMAQGKAGGSSS
# B3: paxillin^133–290: chicken paxillin residues 133–290, truncated construct comprising LD motifs 2, 3 and 4, N-terminal His-tag (protein)
# chain: B2 chain
# modifications: left off: His-tag, N-terminal, kept
# B4: Pyk2 focal adhesion-targeting (Pyk2-FAT) domain (domain or fragment, human, UniProt Q14289 871-1005, looked up)
# chain: ANLDRTDDLVYLNVMELVRAVLELKNELCQLPPEGYVVVVKNVGLTLRKLIGSVDDLLPSLPSSSRTEIEGTQKLLNKDLAELINKMRLAQQNAVTSLSEECKRQMLTASHTLAVDAKNLLDAVDQAKVLANLAH
# B5: Pyk2-FAT: FAT domain of human Pyk2 (residues 871–1005), N-terminal His6-tag (protein)
# chain: B4 chain
# modifications: left off: His6, N-terminal, state not stated
# B6: paxillin^133–242: paxillin construct LD2–LD3 (protein)
# chain: MTSTSLGSNLSELDRLLLELNAVQHNPPSGFSADEVSRSPSLPNVTGPHYVIPESSSSAGGKAAPPTKEKPKRNGGRGIEDVRPSVESLLDELESSVPSPVPAITVSQGE
# Assays:
# [1] = tested on: Pyk2-FAT; assay: Isothermal titration calorimetry; format: binding, human; conditions: for binding to Pyk2-FAT (qualitative, ITC): 20 mM MES, pH 6.2, 25°C
# How it was run: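 Human Pyk2 FAT domain (residues 871–1005) with an N-terminal His6 tag, expressed in E. coli BL21(DE3) and purified by Ni-affinity then gel filtration. The cell held 10 μM protein in 20 mM MES, pH 6.2. The syringe held chicken paxillin LD-motif peptides (100 μM) or the His-tagged paxillin 133–290 fragment (50 μM). Solutions degassed; 2 μl injections, 120 s apart, at 25°C. Ligand-into-buffer heats subtracted. Fits used one-site or two-site sequential models. Run in duplicate.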
# [2] = tested on: FAK-FAT; conditions: cited from earlier work
# [3] = tested on: Pyk2-FAT; assay: Sedimentation equilibrium AUC; format: binding, human; conditions: AUC-SE; for Kd: two site hetero-association model (A+B+B↔ABB), 1:2 Pyk2-FAT to peptide, 20 mM MES, pH 6.2, 4 °C, Monte Carlo error, 500 iterations, confidence level 0.68
# How it was run: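 Sedimentation equilibrium at 4 °C in 20 mM MES, 50 mM NaCl, pH 6.2. Rotor speeds 18.4, 26.9 and 46k rpm, equilibrium reached at 30, 26 and 18 h. Loading 35–96 μM. Absorbance read at 280 and 230 nm, 0.001 cm radial steps, 20 replicates per point. Global least-squares fit across speeds to the A+B+B↔ABB model.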
# [4] = tested on: FAT-like domain from G-protein-coupled receptor kinase-interacting protein 1 (GIT1); conditions: ref [41]; cited from earlier work
# [5] = tested on: Pyk2-FAT; assay: H/D exchange NMR of Pyk2-FAT complexes; set-up: species or system human; conditions: H/D exchange in D2O, fast 15N-HSQC, up to 10 h
# How it was run: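 15N-labelled Pyk2-FAT complexes (400–500 μM, 20 mM MES pH 6.2) were lyophilized and rehydrated in D2O. FAST 1H-15N HSQC spectra were recorded at intervals up to 10 h at 305 K. HSQC spectra in H2O before and after exchange checked structural integrity.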
# [6] = tested on: Pyk2-FAT; assay: NMR titration / chemical shift perturbation of 15N-labeled Pyk2-FAT; format: binding, human; conditions: 15N-HSQC/TROSY titration, Pyk2-FAT:ligand 1:0.2 to 1:2, 20 mM MES, pH 6.2, 305K
# How it was run: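 15N-labeled Pyk2-FAT (400–500 μM in 20 mM MES, pH 6.2) titrated at 305 K with chicken LD peptides at protein:peptide ratios of 1:0.2 to 1:2. Peptide stocks were in dialysis buffer, pH readjusted to 6.2. 15N-HSQC spectra recorded at 600/800 MHz. Weighted shift Δav = [(ΔH² + (ΔN/5)²)/2]^1/2. For PRE, MTSL-labeled peptides were added at 1:0.2 and Iox/Ired taken after ascorbate reduction.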
# [7] = tested on: Pyk2-FAT; assay: Steady-state 1H-15N heteronuclear NOE; set-up: species or system human; conditions: 600 MHz, 305 K; relative to free Pyk2-FAT, loop regions
# How it was run: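 Steady-state 1H-15N heteronuclear NOE was measured at 600 MHz, 305 K on 15N-labelled Pyk2-FAT, free and bound to LD-motif peptide. Protein was at 400–500 μM in 20 mM MES pH 6.2. NOE values were taken as peak-intensity ratios of 1H-saturated to unsaturated spectra.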
# [8] = target: B4; assay: AUC
# [9] = target: B4; assay: ITC
# [10] = Sedimentation velocity AUC; format: physicochemical; conditions: for percentage protein amount in c(s) peak: 20 °C, 50,000 rpm; for f/f0 (weight-average frictional ratio): best-fit from c(s) distribution, 20 °C
# How it was run: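 Sedimentation velocity at 50,000 rpm and 20°C in 20 mM MES, pH 6.2, with or without 50 mM NaCl. Partial specific volumes calculated from sequence. Rayleigh interference scans taken every 1.0 min over 10 h. Data fitted to a c(s) distribution model. The s-value is the ordinate maximum of each c(s) peak; percentage protein amount is reported per peak.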
# [11] = tested on: Pyk2-FAT; assay: Reverse NMR titration: unlabeled Pyk2-FAT added to 15N-labeled paxillin ligand; format: binding, human; conditions: 1H-15N HSQC/TROSY, ratios up to 1:2, 20 mM MES, pH 6.2
# How it was run: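 Unlabelled Pyk2-FAT was titrated into a 15N-labelled ligand in 20 mM MES pH 6.2, with 15N-1H HSQC spectra at 600/800 MHz and 305 K. Ligands were an expressed chicken paxillin 139–163 peptide or His-tagged chicken paxillin 133–290. […] Ratios were 1:0.2–1:2.0.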
# [12] = target: B4; assay: NMR paramagnetic relaxation enhancement
# [13] = target: B2; assay: AUC
# [14] = target: B2; assay: ITC
molecule,measurement,setting,value
"LD3: paxillin derived peptide LD3 (chicken paxillin; residues 217–237), chemically synthesized (SVESLLDELESSVPSPVPAIT)","binding to Pyk2-FAT (qualitative, ITC)",[1],very weak compared to LD2 and LD4 peptides
"LD4: paxillin derived peptide LD4 (chicken paxillin; residues 262–278), chemically synthesized (SATRELDELMASLSDFK)",preferred binding site on FAK-FAT,"[2]; ref [39] (b5), [39], [40]",binds to the H2/H3 site
same,LD4 binding to the FAK FAT H1/H4 site,[2]; ref [40],defective
same,global free energy difference between first and second sites (ΔGAB and ΔGABB),"[3]; 1:2 stoichiometry, two-site hetero-association model",-0.77 kcal/mol
same,"Delta G, single site (1:1)","[3]; single site hetero-association model, T = 277.149994K, RT = 0.551kcal/mol",-7.52 kcal/mol
same,"Delta G, first binding site (1:2)","[3]; two site hetero-association model, first site, T = 277.149994K, RT = 0.551kcal/mol",-7.47 kcal/mol
same,"Delta G, second binding site (both occupied)","[3]; two site hetero-association model, second site, T = 277.149994K, RT = 0.551kcal/mol",-6.70 kcal/mol
same,Kd,"[3]; read-out: KAB (first site), 1:2 stoichiometry",1290 ± 90 nM
same,Kd,"[3]; read-out: KABB (second site), 1:2 stoichiometry",5180 ± 360 nM
same,binding site on GIT1 FAT-like domain,[4],located exclusively at the H1/H4 surface
same,amide H/D exchange protection of Pyk2-FAT in complex,[5],residues from H2/H3 and H1/H4 were protected even after 10 hrs
same,affinity preference for H2/H3 site over H1/H4 site of Pyk2-FAT,[1]; from ITC and AUC studies,5 fold
same,binding sites / site preference on Pyk2-FAT by NMR,[6],H2/H3 is the stronger binding site
same,steady-state 1H-15N NOE of Pyk2-FAT amides upon ligand binding,[7],significantly increased relative to free Pyk2-FAT
B1,"binding to Pyk2-FAT (qualitative, ITC)",[1],two-site sequential binding model
"SATRELDELMASLSDFK (peptide, UniProt P49024 262-278, looked up) [paxillin LD4 peptide (chicken paxillin residues 262-278)]",Kd,[8],1170 nM
same,"dH, first site",[9],-2.8 ± 0.2 kcal/mol
same,"dH, second site",[9],0.9 ± 0.3 kcal/mol
B2,dH,[9],-5 ± 0.1 kcal/mol
same,stoichiometry N,[9],1.2
B3,increase of binding affinity for FAK FAT relative to LD2 or LD4 peptides alone,"[2]; similar paxillin^133–290 construct, ref [35]",10 fold
same,oligomerization state of unbound protein,[10],"appears to form some soluble associated species (oligomers) of undetermined stoichiometry’s, but the main species appears to be a monomer"
same,percentage protein amount in c(s) peak,[10],48%
same,f/f0 (weight-average frictional ratio),[10],1.70
same,f/f0 (weight-average frictional ratio),[10]; listed as paxillin,1.7
same,apparent molecular mass of the 1:1 complex,"[10]; theoretical 33,706 Da",30.20 kDa
same,effect of unlabeled Pyk2-FAT on resonances of 15N-labeled ligand,[11],several peaks from the LD2 and LD4 regions disappeared beyond detection
same,binding sites / site preference on Pyk2-FAT by NMR,[6],binding preference for H2/H3
"GSNLSELDRLLLELNAVQHNPPSGF (peptide, UniProt P49024 139-163, looked up) [paxillin LD2 peptide (chicken paxillin residues 139-163)]","dH, first site",[9],-2.4 ± 0.1 kcal/mol
same,"dH, second site",[9],0.3 ± 0.1 kcal/mol
"GSNLSELDRLLLELNAVC(MTSL)HNPPSGF (peptide, UniProt P49024 139-163, looked up) [spin-labeled LD2 (Q156C) peptide]",binding result,[12],binds
B4,Kd,[13],400 nM
same,Kd,[14],1800 ± 100 nM
B5,percentage protein amount in c(s) peak,[10],99%
same,f/f0 (weight-average frictional ratio),[10],1.34
B6,"binding to Pyk2-FAT (qualitative, ITC)",[1],two-site sequential binding model
